GRIN3A LBD mod: binders of NR3A ligand-binding domain, primary screen, biophysical, differential scanning fluorimetry, uHTS | Tm shift relative to glycine control, % at 25 µM | hit rate 2.5% among 340,000 | Glutamate receptor ionotropic, NMDA 3A (GRIN3A) ligand-binding domain | NR3A LBD differential scanning fluorimetry, Tm shift; 0% = protein alone, 100% = glycine-bound protein | AID 1259313, 2017;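 active means melting temperature shift of at least 10% of the positive control shift, at one fixed dose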
XBP1 UPR activ: activators of adaptive XBP1 UPR arm, primary screen, cell-based, CHO-XBP1 luciferase reporter, luminescence, uHTS. activation, % at 20 µM. AID 463104, 2010. hit rate 0.33% among 330,000. IRE1-XBP1 UPR activation; percent of tunicamycin response, DMSO as zero;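 active means versus positive control, 20 µM dose yields 30% or more activation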;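 further: 100% = tunicamycin at 10 µg/mL and 0% = DMSO only wells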
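Assay system: IRE1-XBP1 luciferase reporter CHO line. Input: 1000 cells/well. Buffer or medium: F12 with 10% serum. Doses: 20 µM, 1% DMSO. Times: overnight seeding at 37 °C, 6 h compound treatment at 37 °C. Technique: Steady-Glo luciferase glow luminescence, 10 min after reagent addition.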
aDG glyco up: activators of alpha-DG glycosylation, primary screen, uHTS, Pro5-aDG cells, AlphaScreen | alpha-DG glycosylation AlphaScreen (IIH6); 0% Pro5, 100% B10-LARGE cell signal | activation, % at 10 µM | hit rate 0.22% among 360,000 | AID 624168, 2012;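 active means activation of at least 8% versus controls, or a plate z-score of at least 8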;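 further: Pro5 are CHO cells carrying HIG-tagged alpha-DG that lacks glycosylation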
UPR CHOP act: activators of apoptotic CHOP UPR arm, primary screen, cell-based, CHO-CHOP luciferase reporter, luminescence, uHTS. UPR activation; percent of tunicamycin response over DMSO baseline. activation, % at 10 µM. hit rate 0.34% among 330,000;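 active means at 10 µM dose, activation of 40% or more, normalized to positive control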;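 further: 100% = tunicamycin at 10 µg/mL and 0% = DMSO alone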
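Material: CHO-CHOP cells, stable luciferase reporter of PERK-eIF2a-CHOP signalling; quantity: 500 reporter cells seeded per well; buffer or medium: F12 medium containing 10% fetal bovine serum; compound: one dose, 10 µM in 0.5% DMSO; incubation: 6 h compound treatment, 37 °C; measured by: Steady-Glo luciferase luminescence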
CHOP inh: inhibitors of CHOP promoter induction, primary screen, cell-based, unfolded protein response, luciferase reporter; hit rate 3.8% among 220,000; inhibition, % at 10 µM; CHO-K1 CHOP-promoter luciferase, tunicamycin-induced, 15-18 h;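 active means compounds that reduced the stress-induced luciferase reporter signal by more than about 70% of percent inhibition, limit read from the data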;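 further: 0% = tunicamycin plus vehicle and 100% = wells without tunicamycin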
MPTP inh: mitochondrial permeability transition pore inhibitors, primary screen, biochemical, isolated mouse mitochondria, absorbance; hit rate 1.4% among 360,000; AID 602449, 2012; Ca2+ swelling absorbance, 30 min; inhibition, % at 10 µM;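 active means inhibition of 50% or more, scaled per plate between neutral and stimulator controls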;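 further: 0% = DMSO wells given calcium and 100% = 1 mM EGTA wells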
MPTP counter: fluorescence retest of MPTP screen hits in isolated mitochondria, single concentration | AID 624504, 2012 | inhibition, % at 10 µM | shares compounds with MPTP inh | hit rate 78% among 5,000 | membrane potential, Rhodamine 123 fluorescence; in the data active means inhibition above about 22%;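 further: 0% = DMSO vehicle and 100% = positive control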
MPTP swell DR: mitochondrial permeability transition pore inhibitors, dose response, biochemical, absorbance, uHTS hits | AID 651561, 2012 | IC50, µM | hit rate 58% among 780 | isolated mitochondria swelling | shares compounds with MPTP inh; in the data active means IC50 below about 20 µM
MPTP counter DR: fluorescent counter-screen in isolated mitochondria, dose response, counter-screen for MPTP inhibitor project, biochemical, fluorescence, uHTS hits; shares compounds with MPTP inh; isolated mitochondria counterscreen, fluorescence read-out; IC50, µM; hit rate 49% among 780; AID 651564, 2012; in the data active means IC50 below about 80 µM
An asterisk follows results filed as active; i = inactive; x = no result given. In the library only some 5.6% were active in any assay of this set; here they are far more common.

SMILES | GRIN3A LBD mod | XBP1 UPR activ | aDG glyco up | UPR CHOP act | CHOP inh | MPTP inh | MPTP counter | others
CN1CCN(c2ccc(S(=O)(=O)N3CCCCC3)cc2NC(=O)c2ccc3ccccc3c2)CC1 | -3.8 | 3.1 | 0.4 | 3.2 | 25.4 | 66.7* | -14.6 | MPTP swell DR=14.3*;MPTP counter DR=>80
CCOC(=O)C1(CC2CCCCO2)CCN(C(=O)Nc2ccc(C(=O)OC)cc2)CC1 (stereo unspecified) | 8.8 | -4.6 | 0.0 | -0.5 | 2.9 | 56.5* | 60.9*
CC(C)C1COS(=O)(=O)NC1CC(=O)SC(C)(C)C (stereo unspecified) | 1.4 | -2.3 | -0.1 | 0.0 | x | 0.3 | x
Cc1ccccc1OCC(=O)O/N=C(\N)Cc1ccc(Cl)cc1 | -1.1 | -4.5 | 0.0 | -3.6 | 53.9 | 2.7 | x
C=CCC(C(=O)Oc1c(C(C)(C)C)cc(C)cc1C(C)(C)C)c1ccccc1 (stereo unspecified) | -2.7 | -3.0 | 0.1 | 3.2 | x | 55.3* | -8.7 | MPTP swell DR=6.88*;MPTP counter DR=>80
COC(=O)c1ccc(NC(=S)NCCC2=CCCCC2)cc1 | 6.5 | -4.0 | 0.3 | -1.1 | 7.9 | 89.2* | 86.5*
O=[N+]([O-])c1ccc(N/N=C/c2ccccc2)c(F)c1 | 36.0* | 0.8 | -0.2 | 5.3 | 22.9 | 82.6* | 79.9*
Cc1ccc(C(C#N)c2ccc3c(C(F)(F)F)cc(C(F)(F)F)nc3n2)cc1 (stereo unspecified) | -0.6 | 5.4 | -0.5 | 12.3 | 59.7 | 113.1* | 68.5*
FC(F)(F)c1cc(-c2ccccc2)nc(N2CCCCC2)n1 | -1.7 | -3.4 | -0.1 | 1.0 | 20.5 | 67.3* | -2.3 | MPTP swell DR=i;MPTP counter DR=>80
O=C1NC(=S)S/C1=C\c1cc(Cl)ccc1Cl | 1.6 | x | -0.1 | x | x | 98.5* | 84.0*
COc1ccc2[nH]c(CN3CCC(CO)(CCOc4ccccc4)CC3)c(C)c2c1 | -3.2 | -0.2 | 3.8 | 0.5 | 30.4 | 66.5* | -15.7 | MPTP swell DR=5.83*;MPTP counter DR=>80
Cn1cc([N+](=O)[O-])c(C(=O)Nc2ccc3nc(-c4ccccc4)[nH]c3c2)n1 | -12.2 | 0.0 | 0.1 | 3.6 | 1.0 | -0.5 | x
Cn1nc(C(C)(C)C)cc1C(=O)NCc1ccc2c(c1)OCO2 | 0.2 | -6.6 | 4.2 | 4.1 | x | 100.8* | 105.0*
Cn1cnnc1Sc1ccc(/C=C(\CCC(=O)O)c2nc3ccccc3s2)cc1[N+](=O)[O-] | 0.3 | -1.4 | 0.0 | 0.4 | 1.2 | -1.6 | x
Cc1ccc(/C=C(\CCC(=O)O)c2nc3ccccc3s2)cc1[N+](=O)[O-] | 2.1 | 2.1 | -0.6 | 4.3 | 34.8 | -0.3 | x
Cc1noc(C)c1CSCC(=O)N1CCN(c2ccc(F)cc2)CC1 | -2.6 | -1.8 | 0.5 | 0.3 | 23.9 | 7.9 | x
CC1(O)CC(c2ccc(Cl)cc2)=NN1C(=O)c1ccc(Cl)cc1 (stereo unspecified) | -3.8 | 1.3 | -0.2 | -1.3 | x | 68.2* | 88.4*
CC1CCN(CCCCOc2ccc(C(C)(C)C)cc2)CC1 | -1.1 | -1.2 | 0.7 | 1.0 | x | 53.5* | 6.7 | MPTP swell DR=6.79*;MPTP counter DR=13.4*
CC(=O)c1cccc(NC(=S)NCCc2ccc(Cl)cc2)c1 | 14.8* | -5.3 | 0.7 | 3.5 | 6.7 | 82.8* | 100.1*
Cc1nc2ccccc2n1Cc1ccc(Br)cc1 | -2.1 | 3.1 | 2.5 | 0.6 | x | 92.8* | 96.1*
COC(=O)c1ccc(Cn2nc(C)cc2C)cc1 | 1.4 | 1.7 | 0.0 | -0.2 | -23.8 | -0.3 | x
O=C(NN=Cc1c(O)ccc2ccccc12)c1ccc2c(c1)OCO2 | 7.3 | 4.0 | 0.8 | 0.4 | x | 20.6 | x
COc1ccc(NC(=O)Nc2cccs2)cc1Cl | 30.4* | 0.3 | 0.0 | 3.0 | 7.4 | 73.7* | 79.9*
CCc1ccccc1NC(=O)CN(c1ccc(OC)cc1OC)S(=O)(=O)c1ccccc1 | -2.9 | -3.1 | 0.8 | 3.2 | x | -0.5 | x
Cc1ccc(S(=O)(=O)n2cc(CO)c3ccccc32)cc1 | 0.3 | x | 0.1 | x | x | 0.6 | x
SMILES | GRIN3A LBD mod | XBP1 UPR activ | aDG glyco up | UPR CHOP act | CHOP inh | MPTP inh | MPTP counter | others
CC1CCc2c(nc3sc4c(c3c2N)CCCC4)C1 (stereo unspecified) | -0.9 | 2.7 | 1.7 | 3.9 | 22.6 | 76.1* | 83.9*
O=C(CSc1nnc(-c2cccnc2)o1)Nc1ccccc1F | 0.5 | 0.4 | 0.2 | 4.1 | x | -1.6 | x
FC(F)(F)c1cccc(NC(=S)NNC(=S)Nc2ccc(Cl)cc2)c1 | x | 5.2 | x | 1.2 | 55.5 | x | x
Cc1nn(-c2ccc(Cl)cc2)c2[nH]c(CCl)cc(=O)c12 | -0.7 | -2.4 | -0.1 | -0.4 | x | 80.8* | 80.7*
CCN(Cc1ccc(O)cc1)CC1CCCN(CCc2cccc(F)c2)C1 (stereo unspecified) | 0.4 | -2.6 | 0.0 | 0.7 | x | 0.6 | x
CCOc1ccc(S(=O)(=O)NCc2ccncc2)cc1 | 1.0 | 3.6 | 4.5 | 4.3 | 77.5* | 99.4* | 84.5*
c1ccc(COc2ccc(OCCCNC3CCCC3)cc2)cc1 | -1.0 | 4.8 | 4.1 | 2.4 | 51.9 | 90.5* | -10.6 | MPTP swell DR=3.15*;MPTP counter DR=42.8*
CC(N)(C(=O)O)c1cccc(OCc2cccc(Cl)c2)c1 (stereo unspecified) | -2.4 | -2.1 | -0.1 | -1.0 | 14.4 | 1.1 | x
O=C(Nc1ccc(NC(=O)c2ccco2)cc1)c1ccco1 | 5.2 | -2.7 | -0.3 | 2.7 | x | 1.1 | x
COc1ccc(N/N=C/c2c(C(=O)O)ccc3ccccc23)cc1 | 2.9 | 0.8 | 0.3 | -1.1 | 95.7* | 82.3* | 51.7*
CCOC(=O)c1c(NC(=O)C2CCCCC2)sc2c1CCN(CC)C2 | 1.7 | 1.7 | 0.3 | -1.5 | x | 58.4* | -8.7 | MPTP swell DR=15.3*;MPTP counter DR=>80
O=[N+]([O-])c1cc(-c2n[nH]c(-c3ccccc3)n2)cc([N+](=O)[O-])c1 | 26.9* | 2.2 | 0.2 | 0.2 | 94.0* | 71.9* | 8.8 | MPTP swell DR=19.8*;MPTP counter DR=<2.5*
CCN(CC)CCNc1ncnc2c1[nH]c1ccc(OC)cc12 | x | -1.7 | x | -0.4 | 2.0 | x | x
NC1=NC[C@H](Cc2ccccc2)N1CCCCC1CCCCC1 | -11.5 | 6.1 | 0.2 | -0.2 | 31.1 | 82.1* | 48.1*
COCCCNC(=S)N1CCN(c2nc(-c3ccc(Cl)cc3)cs2)CC1 | x | x | 1.6 | x | x | 75.5* | 78.0*
